{"source": "ChEMBL document CHEMBL4393678", "about": "“Novel Tetrahydroquinazolinamines as Selective Histamine 3 Receptor Antagonists for the Treatment of Obesity” (J Med Chem, 2019)", "key": {"Mus musculus [1]": {"test_system": "Mus musculus", "experiment": "Anti-obesity activity in high fat diet-induced obese C57BL/6J mouse model assessed as change in blood TG level at 10 to 20 mg/kg, po measured after 6 weeks", "type": "functional, organism-based", "summary_of_the_method": "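At the end of treatment (six weeks HFD, four weeks db/db), mice euthanized with avertin 350 mg/kg. Blood taken by cardiac puncture into 3.8% sodium citrate. Plasma separated at 4000 rpm and stored at -80 °C. TG, TC, HDLc and LDLc measured on a bio-analyzer.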"}, "[2]": {"experiment": "Cmax in C57BL/6J mouse serum at 20 mg/kg, po by LC-MS/MS analysis", "type": "ADME, organism-based", "set-up": "dose 20 mg/kg, route oral", "summary_of_the_method": "(§1)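 Male C57BL/6J mice (6-8 weeks, 20 ± 5 g) fasted overnight (12-16 h) got a single 20 mg/kg oral dose as 2.5 mg/mL suspension in 1% w/v gum acacia; n=5 per time point. Serum and brain (PBS homogenate 1:6 w/v) sampled up to 24 h. Parent and demethylated metabolite quantified by LC-MS/MS after liquid-liquid extraction (C18, MRM, phenacetin internal standard; linear 0.25-200 ng/mL). Two-compartment open model fit.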"}, "[3]": {"experiment": "Ratio of AUClast in C57BL/6J mouse brain assessed as 4-(2-Amino-8-methyl-5,6,7,8-tetrahydroquinazolin-4-yl)phenol level to AUClast in C57BL/6J mouse serum assessed as 4-(2-Amino-8-methyl-5,6,7,8-tetrahydroquinazolin-4-yl)phenol level", "type": "ADME", "summary_of_the_method": "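Male C57BL/6J mice (6–8 weeks) were fasted 12–16 h, then given a single oral dose of 20 mg/kg as a 2.5 mg/mL suspension in 1% gum acacia/water (n=5 per time point). Serum and brain (homogenised 1:6 in PBS) were sampled up to 24 h. Parent and demethylated metabolite were measured by LC-MS/MS (range 0.25–200 ng/mL). AUC ran to the last observation.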"}, "[4]": {"target": "T1, G-protein coupled bile acid receptor 1 (Homo sapiens) (UniProt Q8TDU6)", "T1 sequence (whole entry)": "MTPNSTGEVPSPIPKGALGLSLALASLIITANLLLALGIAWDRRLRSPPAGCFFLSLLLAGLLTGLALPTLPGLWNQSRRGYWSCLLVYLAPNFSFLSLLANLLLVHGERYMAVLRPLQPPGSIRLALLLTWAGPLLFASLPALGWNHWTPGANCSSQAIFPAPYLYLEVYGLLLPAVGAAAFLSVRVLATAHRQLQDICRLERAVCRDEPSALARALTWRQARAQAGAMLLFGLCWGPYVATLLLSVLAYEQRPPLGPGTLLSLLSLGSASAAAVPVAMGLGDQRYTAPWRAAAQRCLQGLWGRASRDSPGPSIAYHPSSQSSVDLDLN", "experiment": "(§2) Antagonist activity at Gs-coupled GPBAR1 (unknown origin) expressed in HEK293T cells assessed as reduction in histamine-induced inhibition of forskolin-stimulated cAMP accumulation preincubated for 10 to 15 followed by histamine addition for 10 mins and subsequent forskolin-stimulation by Glo-sensor assay", "type": "functional, cell-based"}, "[5]": {"experiment": "Toxicity in lean C57BL/6J mouse assessed as effect on cumulative food intake at 20 mg/kg, po", "type": "organism-based", "settings": "in vivo", "summary_of_the_method": "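Lean male C57BL/6J mice fasted 12 h (8 am-8 pm, water available), singly housed, given 20 mg/kg orally in 5% gum acacia/saline or vehicle. Cumulative food intake measured over 4 h night phase (9 pm-1 am) starting 30 min after dosing.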"}, "[6]": {"target": "Kappa-type opioid receptor (Homo sapiens) (UniProt P41145)", "sequence (P41145 whole entry)": "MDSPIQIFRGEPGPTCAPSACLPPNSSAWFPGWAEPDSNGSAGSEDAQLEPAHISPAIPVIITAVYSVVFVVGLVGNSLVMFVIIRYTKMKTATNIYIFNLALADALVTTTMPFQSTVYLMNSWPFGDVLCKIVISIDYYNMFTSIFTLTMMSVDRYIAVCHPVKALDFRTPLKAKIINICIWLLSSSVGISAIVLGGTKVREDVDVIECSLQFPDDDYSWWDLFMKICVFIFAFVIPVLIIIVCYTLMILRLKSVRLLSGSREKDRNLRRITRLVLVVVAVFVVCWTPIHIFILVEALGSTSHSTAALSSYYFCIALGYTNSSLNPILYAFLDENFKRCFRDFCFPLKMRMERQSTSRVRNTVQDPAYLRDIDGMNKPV", "experiment": "as §2, with “Gi-coupled KOR” for “Gs-coupled GPBAR1”", "type": "functional, cell-based"}, "[7]": {"experiment": "Tmax in C57BL/6J mouse serum assessed as 4-(2-Amino-8-methyl-5,6,7,8-tetrahydroquinazolin-4-yl)phenol level at 20 mg/kg, po by LC-MS/MS analysis", "type": "ADME, organism-based", "settings": "in vivo", "summary_of_the_method": "as §1"}, "[8]": {"experiment": "Half life in C57BL/6J mouse brain assessed as 4-(2-Amino-8-methyl-5,6,7,8-tetrahydroquinazolin-4-yl)phenol level at 20 mg/kg, po by LC-MS/MS analysis", "type": "ADME, organism-based", "settings": "in vivo", "summary_of_the_method": "as §1"}, "Mus musculus [9]": {"test_system": "Mus musculus", "experiment": "Anti-obesity activity in high fat diet-induced obese C57BL/6J mouse model assessed as change in body weight at 20 mg/kg, po measured after 6 weeks (reference value: 3.86 +/- 0.99 g)", "type": "functional"}, "[10]": {"experiment": "Ratio of fCmax in C57BL/6J mouse brain to IC50 for recombinant human Gi-coupled H3 receptor expressed in HEK293T cells assessed as reduction in histamine-induced inhibition of forskolin-stimulated cAMP accumulation", "type": "cell-based", "summary_of_the_method": "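Fasted male C57BL/6J mice received a single oral dose of 20 mg/kg in gum acacia suspension. Brain Cmax came from LC-MS/MS of brain homogenate. Unbound brain fraction was measured by equilibrium dialysis of brain tissue homogenate. Unbound Cmax, converted to nM, was divided by the H3R antagonist IC50 from the GloSensor cAMP assay in transfected HEK293T cells.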"}, "[11]": {"target": "D(1B) dopamine receptor (Homo sapiens) (UniProt P21918)", "sequence (P21918 whole entry)": "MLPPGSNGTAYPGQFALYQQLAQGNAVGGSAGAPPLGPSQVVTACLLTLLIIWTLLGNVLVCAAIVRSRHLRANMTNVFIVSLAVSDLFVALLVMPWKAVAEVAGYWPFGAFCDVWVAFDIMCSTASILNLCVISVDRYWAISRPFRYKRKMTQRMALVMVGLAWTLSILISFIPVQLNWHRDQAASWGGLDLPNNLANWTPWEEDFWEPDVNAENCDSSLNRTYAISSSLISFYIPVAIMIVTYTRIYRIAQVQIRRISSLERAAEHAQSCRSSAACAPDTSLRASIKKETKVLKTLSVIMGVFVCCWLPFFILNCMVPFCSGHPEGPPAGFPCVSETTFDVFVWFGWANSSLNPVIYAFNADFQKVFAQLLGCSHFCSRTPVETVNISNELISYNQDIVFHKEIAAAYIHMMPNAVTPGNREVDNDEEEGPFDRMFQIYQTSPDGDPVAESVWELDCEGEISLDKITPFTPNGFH", "experiment": "Agonist activity at Gs-coupled D5 receptor (unknown origin) expressed in HEK293T cells assessed as inhibition of forskolin-stimulated cAMP accumulation preincubated for 10 to 15 followed by forskolin-stimulation by Glo-sensor assay", "type": "functional, cell-based"}, "Mus musculus [12]": {"test_system": "Mus musculus", "experiment": "Anti-obesity activity in 16 hrs fasted db/db-induced obese C57BL/6J mouse model assessed as improvement in glucose homeostasis at 20 mg/kg, po treated prior to glucose addition measured after 15 to 120 mins by IPGTT", "type": "functional, organism-based", "summary_of_the_method": "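Mice fasted 16 h; baseline tail-vein glucose read by glucometer. Glucose given i.p. at 2 g/kg (C57BL/6J) or 1 g/kg (db/db).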"}, "[13]": {"target": "D(3) dopamine receptor (Homo sapiens) (UniProt P35462)", "sequence (P35462 whole entry)": "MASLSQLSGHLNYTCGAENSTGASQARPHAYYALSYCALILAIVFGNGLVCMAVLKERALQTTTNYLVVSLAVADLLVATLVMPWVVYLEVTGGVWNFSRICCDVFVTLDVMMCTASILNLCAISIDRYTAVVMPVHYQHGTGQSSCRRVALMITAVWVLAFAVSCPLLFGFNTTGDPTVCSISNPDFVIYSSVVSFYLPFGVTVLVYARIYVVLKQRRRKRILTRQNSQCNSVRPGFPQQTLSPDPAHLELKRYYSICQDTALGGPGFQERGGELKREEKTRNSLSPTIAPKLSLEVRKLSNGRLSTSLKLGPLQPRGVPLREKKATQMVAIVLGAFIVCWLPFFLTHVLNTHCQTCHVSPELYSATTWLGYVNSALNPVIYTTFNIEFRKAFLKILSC", "experiment": "Agonist activity at D3 receptor (unknown origin)"}, "Mus musculus [14]": {"test_system": "Mus musculus", "experiment": "In vivo antagonist activity at H3R in 12 hrs fasted db/db-induced obese C57BL/6J mouse model assessed as increase in c-FOS expression in para-ventricular nucleus of hypothalamus at 20 mg/kg, ip measured after 90 mins by immunohistochemistry-based fluorescence assay", "type": "functional, organism-based"}, "Mus musculus [15]": {"test_system": "Mus musculus", "experiment": "Anti-obesity activity in high fat diet-induced obese C57BL/6J mouse model assessed as reduction in body weight at 10 to 20 mg/kg, po", "type": "functional, organism-based", "settings": "TDE = time-dependent effect"}, "[16]": {"experiment": "Tmax in C57BL/6J mouse brain assessed as 4-(2-Amino-8-methyl-5,6,7,8-tetrahydroquinazolin-4-yl)phenol level at 20 mg/kg, po by LC-MS/MS analysis", "type": "ADME, organism-based", "settings": "in vivo", "summary_of_the_method": "as §1"}, "Mus musculus [17]": {"test_system": "Mus musculus", "experiment": "Anorexic effect in 12 hrs fasted db/db-induced obese C57BL/6J mouse model assessed as reduction in cumulative food intake at 20 mg/kg, po pretreated for 30 mins followed by food addition measured after 4 hrs relative to control", "type": "functional", "set-up": "scale not given: the % may be the effect or the level left", "summary_of_the_method": "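Mice starved 12 h (8:00 am to 8:00 pm) with water available, then housed singly. Compound given orally in 5% gum acacia in normal saline; vehicle group received the same. Cumulative food intake measured over 4 h of the night phase (9:00 pm to 1:00 am), starting 30 min after dosing. Antagonism arms: imitet 5 mg/kg i.p. 30 min before compound, or α-methyl-DL-histidine 20 mg/kg i.p. 2 h before.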"}, "[18]": {"experiment": "Half life in C57BL/6J mouse brain at 20 mg/kg, po by LC-MS/MS analysis", "type": "ADME, organism-based", "summary_of_the_method": "as §1"}, "[19]": {"experiment": "Cmax in C57BL/6J mouse serum assessed as 4-(2-Amino-8-methyl-5,6,7,8-tetrahydroquinazolin-4-yl)phenol level at 20 mg/kg, po by LC-MS/MS analysis", "type": "ADME, organism-based", "set-up": "dose 20 mg/kg, route oral", "settings": "in vivo", "summary_of_the_method": "as §1"}}, "note": "The source made the active and inactive calls. The rule behind the calls is not given here."}
{"smiles": "COc1ccc(-c2nc(N)nc3c2CCCC3C)cc1", "note": "(racemic)", "values": [{"measurement": "Activity", "setting": "Mus musculus [1]", "result": "inactive"}, {"measurement": "Cmax", "setting": "[2]", "result": 3360, "unit": "ng/mL"}, {"measurement": "Ratio AUC", "setting": "[3]", "result": 6.1, "unit": "%"}, {"measurement": "inhibition", "setting": "[4]", "result": "inactive"}, {"measurement": "Activity", "setting": "[5]", "result": "Non-Toxic"}, {"measurement": "INH", "setting": "[6]", "result": "> 10", "unit": "µM"}, {"measurement": "Tmax", "setting": "[7]", "result": 0.25, "unit": "h"}, {"measurement": "t1/2", "setting": "[8]", "result": 1.2, "unit": "h"}, {"measurement": "Activity", "setting": "Mus musculus [9]", "result": 0.8, "unit": "g"}, {"measurement": "Ratio", "setting": "[10]", "result": 8.3}, {"measurement": "INH", "setting": "[11]", "result": "> 10", "unit": "µM"}, {"measurement": "Activity", "setting": "Mus musculus [12]", "result": "Active"}, {"measurement": "Activity", "setting": "[13]", "result": "inactive"}, {"measurement": "Activity", "setting": "Mus musculus [14]", "result": "Active"}, {"measurement": "Activity", "setting": "Mus musculus [15]", "result": "Tde"}, {"measurement": "Tmax", "setting": "[16]", "result": 0.5, "unit": "h"}, {"measurement": "Activity", "setting": "Mus musculus [17]", "result": 33, "unit": "%"}, {"measurement": "half-life", "setting": "[18]", "result": 1.1, "unit": "h"}, {"measurement": "Cmax", "setting": "[19]", "result": 3333.3, "unit": "ng/mL"}]}
